Measured values reported in ChEMBL document CHEMBL1125185, “Nonpeptide angiotensin II receptor antagonists: the discovery of a series of N-(biphenylylmethyl)imidazoles as potent, orally active antihypertensives” (J Med Chem, 1991).
Active and inactive are the calls of the source. The rule behind the calls is not given here.

Key:
[1] = test system: Rattus norvegicus; assay: Blood pressure lowering activity in renal hypertensive rats after peroral administration; NA=not active indicates fail to cause drop in blood pressure even at 100 mg/Kg (in vivo); format: functional, organism-based
Outline: (§1)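 Conscious male Sprague-Dawley CD rats, six days after left renal artery ligation and with jugular and carotid cannulae, were dosed by oral gavage at 1-100 mg/kg (4-6 rats/dose). Mean arterial pressure was monitored for 3 h.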

[2] = test system: Rattus norvegicus; assay: Blood pressure lowering activity in renal hypertensive rats after intravenous administration; NA=not active indicates fail to cause drop in blood pressure even at 100 mg/Kg (in vivo); format: functional, organism-based
Outline: (§2)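 Male Sprague-Dawley CD rats had the left renal artery ligated under hexobarbital (100 mg/kg ip). Six days later the jugular vein and carotid artery were cannulated under hexobarbital (90 mg/kg ip). Compound was given intravenously to the conscious hypertensive rats while mean arterial pressure was recorded.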

[3] = test system: Rattus norvegicus; assay: Blood pressure lowering activity in renal hypertensive rats after peroral administration; no drop in blood pressure or a statistically insignificant drop in blood pressure was observed (in vivo); format: functional; outline: as §1
[4] = test system: Rattus norvegicus; assay: Effective dose that lowers the blood pressure 30 mmHg after intravenous administration; format: functional
Outline: (§3)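 Renal artery-ligated conscious rats (4-6 per dose) received compound iv or po. ED30 is the dose lowering blood pressure by 30 mmHg. It was calculated by linear regression of mean maximal decreases, using at least three doses from the linear part of the dose-response curve.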

[5] = molecular target: T1, Angiotensin II receptor (Rattus norvegicus, UniProt P29089+P25095+P35351); assay: Inhibition of radioligand [3H]angiotensin II binding to angiotensin II receptor of rat adrenal cortical membrane
T1 sequence (P29089 whole entry): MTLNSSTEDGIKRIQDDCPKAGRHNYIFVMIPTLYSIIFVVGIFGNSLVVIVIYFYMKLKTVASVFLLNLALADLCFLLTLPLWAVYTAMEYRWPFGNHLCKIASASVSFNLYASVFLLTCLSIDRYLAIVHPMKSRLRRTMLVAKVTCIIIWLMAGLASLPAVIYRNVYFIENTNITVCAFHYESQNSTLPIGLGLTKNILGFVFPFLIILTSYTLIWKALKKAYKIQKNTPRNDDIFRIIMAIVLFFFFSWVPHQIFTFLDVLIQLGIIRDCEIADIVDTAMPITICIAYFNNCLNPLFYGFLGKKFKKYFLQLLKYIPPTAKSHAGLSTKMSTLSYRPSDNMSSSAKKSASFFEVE
T1 sequence (P25095 whole entry): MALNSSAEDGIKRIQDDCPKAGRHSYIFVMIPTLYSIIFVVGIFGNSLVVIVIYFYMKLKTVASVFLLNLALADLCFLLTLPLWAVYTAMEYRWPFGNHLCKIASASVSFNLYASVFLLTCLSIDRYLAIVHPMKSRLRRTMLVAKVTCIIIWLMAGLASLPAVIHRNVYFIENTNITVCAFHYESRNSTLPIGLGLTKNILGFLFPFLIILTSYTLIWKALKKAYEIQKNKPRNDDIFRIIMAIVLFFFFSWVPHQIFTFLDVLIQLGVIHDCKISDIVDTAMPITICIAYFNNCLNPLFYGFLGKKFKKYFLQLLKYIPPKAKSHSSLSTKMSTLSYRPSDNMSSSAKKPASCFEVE
T1 sequence (P35351 whole entry): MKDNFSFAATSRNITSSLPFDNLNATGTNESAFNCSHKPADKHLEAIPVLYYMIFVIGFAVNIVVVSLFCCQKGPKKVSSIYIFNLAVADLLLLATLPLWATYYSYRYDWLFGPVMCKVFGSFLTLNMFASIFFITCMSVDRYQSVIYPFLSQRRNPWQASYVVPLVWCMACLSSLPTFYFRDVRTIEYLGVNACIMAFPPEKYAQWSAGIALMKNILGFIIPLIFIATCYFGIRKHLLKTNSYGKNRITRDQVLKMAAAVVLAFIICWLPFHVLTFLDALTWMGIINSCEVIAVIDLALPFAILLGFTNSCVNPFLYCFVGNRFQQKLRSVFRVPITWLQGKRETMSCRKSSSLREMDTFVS
Outline: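 Rat adrenal cortical microsomes came from male Sprague-Dawley CD rats (300-400 g) and were prepared at 4 °C in sucrose/EDTA/Tris pH 7.4. Samples were filtered and counted, in duplicate. Specific binding was defined with 1 µM unlabeled AII. IC50 was taken from the linear portion of the displacement curve.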

[6] = test system: Rattus norvegicus; assay: Blood pressure lowering activity in renal hypertensive rats after peroral administration; format: functional; outline: as §1
[7] = test system: Rattus norvegicus; assay: Blood pressure lowering activity in renal hypertensive rats after intravenous administration; no drop in blood pressure or a statistically insignificant drop in blood pressure was observed (in vivo); format: functional; outline: as §2
[8] = test system: Rattus norvegicus; assay: Blood pressure lowering activity in renal hypertensive rats after intravenous administration; format: functional; outline: as §2
[9] = test system: Rattus norvegicus; assay: Effective dose that lowers the blood pressure 30 mmHg after peroral administration; format: functional; settings: po; outline: as §3
[10] = Ionization constant for the compound; format: physicochemical, Rattus norvegicus
[11] = test system: Rattus norvegicus; assay: These values indicate drop in blood pressure activity in renal hypertensive rats after peroral administration; NA=not active indicates fail to cause drop in blood pressure even at 30 mg/Kg (in vivo); format: functional, organism-based
[12] = test system: Rattus norvegicus; assay: Blood pressure lowering activity in renal hypertensive rats after peroral administration; Inactive indicates fail to cause significant drop in blood pressure even at 100 mg/kg; format: functional, organism-based; design: dose 100 mg/kg; outline: as §1
[13] = test system: Rattus norvegicus; assay: Blood pressure lowering activity in renal hypertensive rats after peroral administration; Inactive indicates fail to cause significant drop in blood pressure even at 100 mg/kg (in vivo); format: functional, organism-based; design: dose 100 mg/kg; outline: as §1

## CCCCc1ncc(CO)n1Cc1ccc(-c2ccccc2-c2nn[nH]n2)cc1
[1]
  Activity: inactive
[2]
  Activity: inactive

## CCCCc1nc(C(F)(F)F)c(CO)n1Cc1ccc(-c2ccccc2-c2nn[nH]n2)cc1
[3]
  Activity: >3 mg/kg
[4]
  ED30: 0.53 mg/kg

## CCCCc1nc(Cl)c(CO)n1Cc1ccc(-c2cc(C#N)ccc2-c2nn[nH]n2)cc1
[5]
  IC50: 510 nM
[6]
  Activity: >30 mg/kg
[7]
  Activity: >3 mg/kg

## CCCCc1nc(Cl)c(CNC(=O)c2cc3c(OCC(O)CNC(C)C)cccc3[nH]2)n1Cc1ccc(-c2ccccc2C(=O)O)cc1 (stereo not given)
[5]
  IC50: 380 nM
[4]
  ED30: 1 mg/kg

## CCCCc1nc(Cl)c(C=O)n1Cc1ccc(-c2ccccc2C(=O)O)cc1
[8]
  Activity: 10 mg/kg
[9]
  ED30: 1.7 mg/kg

## CCCCc1nc(Cl)c(CO)n1Cc1ccc(-c2cc(OC)ccc2-c2nn[nH]n2)cc1
[6]
  Activity: >10 mg/kg
[4]
  ED30: 6.03 mg/kg

## CCCCc1nc(Cl)c(CO)n1Cc1ccc(-c2ccccc2C(=O)NS(=O)(=O)c2ccccc2)cc1
[10]
  pKa: 8.44
[7]
  Activity: >3 mg/kg
[11]
  Activity: inactive

## CCCCc1nc(Cl)c(CO)n1Cc1ccc(-c2ccccc2C(=O)O)cc1
[10]
  pKa: 5
[8]
  Activity: 3 mg/kg
[9]
  ED30: 11 mg/kg

## CCCCc1nc(Cl)c(CO)n1Cc1ccc(-c2ccccc2-c2nnn[nH]2)cc1 [LOSARTAN]
[10]
  pKa: 6
[4]
  ED30: 0.8 mg/kg
[9]
  ED30: 0.59 mg/kg

## CC/C=C/c1nc(Cl)c(CO)n1Cc1ccc(-c2ccccc2C(=O)O)cc1
[4]
  ED30: 1 mg/kg
[9]
  ED30: 3.6 mg/kg

## CCCCc1nc(Cl)c(C=O)n1Cc1ccc(-c2ccc(-c3nn[nH]n3)cc2)cc1
[5]
  IC50: > 10000 nM
[6]
  Activity: >30 mg/kg
[7]
  Activity: >3 mg/kg

## CCCCc1nc(Cl)c(CO)n1Cc1ccc(-c2ccc(OC)cc2-c2nn[nH]n2)cc1
[5]
  IC50: 580 nM
[6]
  Activity: >10 mg/kg
[4]
  ED30: 1.75 mg/kg

## CCCCc1nc(Cl)c(CO)n1Cc1ccc(-c2ccccc2C(=O)NOC)cc1
[10]
  pKa: 10.9
[8]
  Activity: 10 mg/kg
[12]
  Activity: inactive

## CCCCc1nc(Cl)c(C(=O)O)n1Cc1ccc(-c2ccccc2C(=O)O)cc1
[5]
  IC50: 92 nM
[6]
  Activity: >10 mg/kg
[4]
  ED30: 0.47 mg/kg

## CCCCc1nc(Cl)c(COC)n1Cc1ccc(-c2ccccc2C(=O)NNS(=O)(=O)C(F)(F)F)cc1
[5]
  IC50: 200 nM
[6]
  Activity: >30 mg/kg
[7]
  Activity: >3 mg/kg

## CCCCc1nc(Cl)c(CO)n1Cc1ccc(-c2ccccc2C(=O)NOCc2ccccc2)cc1
[5]
  IC50: 4900 nM
[10]
  pKa: 10.8
[13]
  Activity: inactive
[8]
  Activity: 10 mg/kg

## CCCc1nc(C)c(CO)n1Cc1ccc(-c2ccccc2C(=O)O)cc1
[5]
  IC50: 1800 nM
[6]
  Activity: >30 mg/kg
[4]
  ED30: 1.3 mg/kg

## CCCCc1nc(Cl)c(CO)n1Cc1ccc(-c2ccccc2C(=O)NO)cc1
[5]
  IC50: 4100 nM
[10]
  pKa: 10.5
[6]
  Activity: >30 mg/kg
[7]
  Activity: >3 mg/kg
